Consider 16 molecules from ChEMBL document CHEMBL4732225, “Identification of a new class of HBV capsid assembly modulator” (Bioorg Med Chem Lett, 2021).

Data set [1] is described as follows: Metabolic stability in human microsomes assessed as intrinsic clearance. Type of data set: ADME, Microsome.
A short description of data set [2]: Volume of distribution at steady state in Sprague-Dawley rat at 5 mg/kg, po or 1.25 mg/kg, iv. The format is ADME, organism-based. The settings on record: in vivo, read-out: Vdss. The gist of the method:
(§1)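 Sprague-Dawley rats, n = 3. Oral dose 5 mg/kg in 70% PEG400 vehicle; IV dose 1.25 mg/kg in saline vehicle.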

A short description of data set [3]: Plasma clearance in Sprague-Dawley rat at 5 mg/kg, po or 1.25 mg/kg, iv. Type of data set: ADME, organism-based. The gist of the method: as §1
A short description of data set [4]: Ratio of drug level in liver to plasma in Sprague-Dawley rat at 5 mg/kg, po or 1.25 mg/kg, iv. The format is ADME, organism-based. The settings on record: liver and plasma. The method, boiled down: as §1
The nature of data set [5]: Oral bioavailability in Beagle dog at […]. Type of data set: ADME, organism-based, Canis lupus familiaris. The settings on record: in vivo, dose 2.5 mg/kg.
A short description of data set [6]: Cmax in Beagle dog at […], po. The settings on record: in vivo. The format is ADME, organism-based, Canis lupus familiaris. Further details: route oral, dose 2.5 mg/kg.
The nature of data set [7]: Cmax in Sprague-Dawley rat at 5 mg/kg, po. The format is ADME, organism-based. The settings on record: in vivo. Also on record: route oral, dose 5 mg/kg. The method, boiled down: as §1
A short description of data set [8]: Half life in Sprague-Dawley rat at 5 mg/kg, po or 1.25 mg/kg, iv. The conditions noted are these: in vivo. Type of data set: ADME, organism-based. The method, boiled down: as §1
Data set [9] in a line: Oral bioavailability in Sprague-Dawley rat at 5 mg/kg. The format is ADME, organism-based. The conditions noted are these: in vivo. The gist of the method: as §1
Data set [10] can be described thus: Volume of distribution at steady state in Beagle dog at […], po or 1 mg/kg, iv. Type of data set: ADME, organism-based, Canis lupus familiaris. The conditions noted are these: in vivo, dose 2.5 mg/kg, read-out: Vdss.
Data set [11] in a line: AUC (0 to infinity) in Sprague-Dawley rat at 5 mg/kg, po. Type of data set: ADME, organism-based. Further details: time infinity, route oral, dose 5 mg/kg. The settings on record: in vivo. The method, boiled down:
as §1

A short description of data set [12]: AUC (0 to infinity) in Beagle dog at […], po. Also on record: route oral, time infinity, dose 2.5 mg/kg. Type of data set: ADME, organism-based, Canis lupus familiaris. The settings on record: in vivo.
Data set [13] can be described thus: Half life in Beagle dog at […], po or 1 mg/kg, iv. The format is ADME, organism-based, Canis lupus familiaris. The settings on record: in vivo, dose 2.5 mg/kg.
Data set [14] in a line: Tmax in Sprague-Dawley rat at 5 mg/kg, po. Type of data set: ADME, organism-based. The conditions noted are these: in vivo. The gist of the method: as §1
The nature of data set [15]: Tmax in Beagle dog at […], po. Type of data set: ADME, organism-based, Canis lupus familiaris. The settings on record: in vivo, dose 2.5 mg/kg.

As to `O=C(Nc1cccc(Cl)c1)N1CCc2[nH]nc(-c3ccsc3)c2C1`, the CLint scaled – broadly, the capacity of the preparation to metabolise the compound, expressed as a volume cleared per time – in data set [1] is 160 mL/min/kg.

With `C[C@H]1Cc2[nH]nc(-c3cscn3)c2CN1C(=O)Nc1ccnc(Br)c1F`, the CLint scaled in [1] stood at 12 mL/min/kg. Same read-out and setting: the figure for `C[C@H]1Cc2[nH]nc(-c3ccccc3)c2CN1C(=O)Nc1cccc(Cl)c1` is 15 mL/min/kg.

On to `C[C@H]1Cc2[nH]nc(-c3cscn3)c2CN1C(=O)Nc1ccc(F)c(C#N)c1`, for which the Vd in [2] is 2.97 L/kg; in [10], 3 L/kg. The molecule also gave a clearance in [3] of 30.7 mL/min/kg. For the same molecule, the Kp (as a rule, the ratio of the level in a tissue or fluid to that in plasma or blood) in [4] came to 17. Moreover, in data set [5], the F turned out to be 73%. In addition, the Cmax (commonly the maximum level reached in the sampled fluid or tissue) came to 472 ng/mL in data set [6] and 73 ng/mL in [7]. Also, the CLint scaled in data set [1] was found to be 13 mL/min/kg. Further, the half-life (commonly the time needed for the level to fall by half in the phase considered) was 137 min in data set [8] and 130 min in [13]. Moreover, the bioavailability – broadly, the share of a dose that reaches the circulation, judged against a reference dose that is usually intravenous – in data set [9] came out at 38%. Also, in [11], the AUC(0-inf) (as a rule, the area under the concentration-time curve extrapolated to infinity) amounted to 1030 ng·h/mL. Besides, the AUC (in general, concentration integrated over time) in [12] was 1620 ng·h/mL. In addition, the results for the Tmax in data set [14] and in [15] were 6 h and 1 h, respectively. Consider `Cc1cc(NC(=O)N2Cc3c(-c4cscn4)n[nH]c3C[C@@H]2C)ccc1F`, for which the CLint scaled in [1] is 14 mL/min/kg. Take `C[C@H]1Cc2[nH]nc(-c3cccs3)c2CN1C(=O)Nc1cccc(Cl)c1`: the CLint scaled in data set [1] was 17 mL/min/kg. Turning to `O=C(Nc1cccc(Cl)c1)N1CCc2[nH]nc(-c3cscn3)c2C1`, in data set [1], the CLint scaled came to 33 mL/min/kg. On the same count and under the same terms, the figure for `O=C(Nc1cccc(Cl)c1)N1CCc2[nH]nc(-c3cccs3)c2C1` is 356 mL/min/kg; for `C[C@H]1Cc2[nH]nc(-c3cscn3)c2CN1C(=O)Nc1ccc(F)c(Br)c1` it is 24 mL/min/kg; for `C[C@H]1Cc2c(c(-c3cccs3)nn2C)CN1C(=O)Nc1cccc(Cl)c1` it is 146 mL/min/kg. Same read-out and setting: the figure for `O=C(Nc1cccc(Cl)c1)N1CCc2[nH]nc(-c3cocn3)c2C1` is 50 mL/min/kg. The same measure, in the same setting: in the case of `CC[C@H]1Cc2[nH]nc(-c3ccccc3)c2CN1C(=O)Nc1cccc(Cl)c1` it was 22 mL/min/kg; in that of `C[C@H]1Cc2[nH]nc(-c3cscn3)c2CN1C(=O)Nc1cccc(Cl)c1`, 20 mL/min/kg.

Regarding `O=C(Nc1cccc(Cl)c1)N1CCc2[nH]nc(-c3nccs3)c2C1`, the intrinsic clearance (CLint scaled) in [1] amounted to 53 mL/min/kg. Still for that read-out and setting: in the case of `C[C@@H]1Cc2[nH]nc(-c3ccccc3)c2CN1C(=O)Nc1cccc(Cl)c1` it was 43 mL/min/kg; in that of `C[C@H]1Cc2[nH]nc(-c3cscn3)c2CN1C(=O)Nc1ccc(F)c(Cl)c1`, 21 mL/min/kg.
